Consider one compound from ChEMBL document CHEMBL4011629, “New Disubstituted Quindoline Derivatives Inhibiting Burkitt's Lymphoma Cell Proliferation by Impeding c-MYC Transcription” (J Med Chem, 2017).

The test system of series [1] is Raji. The series is described as follows: Induction of apoptosis in human Raji cells assessed as early apoptotic cells at 0.5 uM after 12 hrs by Annexin V-FITC/propidium iodide staining based flow cytometry (reference value: 2.3%). Format: functional. Summed up:
(§1)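 RAJI cells exposed to compound or control medium for 12 or 48 h were washed in PBS and resuspended in binding buffer. They were stained with FITC annexin V and PI for 15 min in the dark, and fluorescence was measured by flow cytometry.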
(In general: In flow cytometry, cells or beads pass a laser one at a time.)

Series [2] is described as follows: Selectivity ratio of Kd for 5'-FAM labeled duplex DNA (unknown origin) to Kd for 5'-FAM labeled c-Myc Pu27 G-quadruplex DNA (unknown origin). Summed up:
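MST binding: FAM-Pu27 or FAM-duplex oligo at 10 μM in 10 mM Tris-HCl pH 7.4 with 150 mM KCl, annealed 95 °C 5 min, slow-cooled, held 4 °C overnight. Ligand titrated as a 12-point series, 0–20 μM for G4 or up to 200 μM for duplex. KD fitted with Hill model; three replicates.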

Series [3] relates to Raji. Briefly: Induction of apoptosis in human Raji cells assessed as downregulation of CDK4 expression after 12 hrs by Western blot method. The series is classed as functional, cell-based. Summed up: (§2)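 After compound exposure (12 h for cell-cycle and apoptosis markers), RAJI cells were lysed in 1% NP-40 buffer. Protein at 50 μg per lane was run on 3–12% SDS-PAGE and transferred to nitrocellulose. Blots were probed with primary antibodies (GAPDH as loading reference) and detected with an HRP secondary and enhanced chemiluminescence.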
For orientation: A western blot detects proteins with antibodies after separation by electrophoresis.

Series [4] is described as follows: Drug uptake in human Raji cells at 1 uM after 6 hrs. The series is classed as ADME, cell-based.
The next series deals with Mus musculus. Briefly: Toxicity in NOD/SCID nude mouse xenografted with human Raji cells assessed as reduction in viscera weight at 15 to 30 mg/kg, ip administered once daily for 2 weeks measured every day during compound dosing. Format: organism-based. The following applies: in vivo, 336 h. In short, it runs like this: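 NOD/SCID mice implanted subcutaneously in the underarm with 5 × 10^6 RAJI cells in 100 μL RPMI 1640 with 10% serum; tumours grown about 1 week, then mice randomized. Body weight recorded daily; organ weights taken at end.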
On the technique in general: In xenograft studies the graft and the host belong to different species.

Series [5] can be described thus: Inhibition of NM23-H2 binding to 5'-FAM labeled c-Myc Pu27 G-quadruplex DNA (unknown origin) preincubated for 1 hr followed by NM23-H2 addition by electrophoretic mobility shift assay. In short, it runs like this: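 Annealed labelled Pu27 (1.5 μM) was preincubated with 10 μM agent or 5% DMSO for 1 h at 25 °C. […] Complexes were resolved on 5% native PAGE in 0.5× TBE at 4 °C, 150 V. Inhibition was taken against the no-compound complex band (set as 100%); three runs, Hill-fit IC50.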

Series [6] deals with Raji. Briefly: Induction of apoptosis in human Raji cells assessed as early apoptotic cells at 1 uM after 48 hrs by Annexin V-FITC/propidium iodide staining based flow cytometry (reference value: 1.8%). Format: functional. In short, it runs like this: as §1
Series [7] concerns Raji. The series is described as follows: Induction of apoptosis in human Raji cells assessed as downregulation of CDK6 expression after 12 hrs by Western blot method. Format: functional, cell-based. In short, it runs like this:
as §2

Series [8] has as its system Raji. Briefly: Cell cycle arrest in human Raji cells assessed as accumulation at G0/G1 phase after 6 hrs by propidium iodide staining based flow cytometry (reference value: 38.5%). Format: functional.
For series [9], the system named is Raji. Briefly: Cell cycle arrest in human Raji cells assessed as accumulation at G0/G1 phase after 24 hrs by propidium iodide staining based flow cytometry (reference value: 38.5%). Format: functional.
The test system of series [10] is Raji. The series is described as follows: Induction of apoptosis in human Raji cells assessed as late apoptotic cells at 0.5 uM after 48 hrs by Annexin V-FITC/propidium iodide staining based flow cytometry (reference value: 0.1%). The series is classed as functional. Summed up:
as §1

The subject of series [11] is Raji. The series is described as follows: Cell cycle arrest in human Raji cells assessed as accumulation at S phase after 12 hrs by propidium iodide staining based flow cytometry (reference value: 32.2%). The series is classed as functional.
The species named for series [12] is Homo sapiens. Briefly: Effect on c-Myc DNA translocated chromosome product in human Raji cells assessed as decrease in amplification of exon-2 after 12 hrs by RT-PCR method. Format: cell-based. Summed up:
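RAJI cells, which retain NHE III1, and CA46 cells, which lack NHE III1 and the P1/P2 promoters, were exposed to graded compound concentrations for 12 h. Total RNA (2 μg) was reverse-transcribed with oligo dT18 and M-MLV. c-MYC exons 1 and 2, NM23-H2 and β-actin were amplified by real-time PCR against untreated cells. Three repeats were done; two-tailed unpaired t-test.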

Series [13] concerns Raji. The series is described as follows: Effect on NM23-H2 transcription level in human Raji cells up to 4 uM after 12 hrs by RT-PCR method. Format: functional, cell-based.
Series [14] in a line: Stabilization of c-Myc Pu27 G-quadruplex DNA (unknown origin) assessed as induction of parallel G-quadruplex formation in absence of K+ ions by CD spectroscopic analysis. In short, it runs like this:
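CD spectra: Pu27 at 5 μM in 10 mM Tris-HCl pH 7.4 without or with 100 mM KCl, annealed 95 °C 5 min, slow-cooled, kept at 4 °C overnight, with ligand. Scanned 230–400 in a 4 mm quartz cuvette, 1 nm bandwidth and step, 0.5 s/point; buffer baseline subtracted.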

The subject of series [15] is Raji. The series is described as follows: Induction of apoptosis in human Raji cells assessed as necrotic cells at 0.5 uM after 48 hrs by Annexin V-FITC/propidium iodide staining based flow cytometry relative to control. The series is classed as functional. In short, it runs like this:
as §1

The subject of series [16] is Raji. The series is described as follows: Cell cycle arrest in human Raji cells assessed as accumulation at S phase after 24 hrs by propidium iodide staining based flow cytometry (reference value: 32.2%). The series is classed as functional.
Series [17] relates to Raji. Briefly: Induction of apoptosis in human Raji cells assessed as necrotic cells at 0.5 uM after 12 hrs by Annexin V-FITC/propidium iodide staining based flow cytometry relative to control. Format: functional. Summed up:
as §1

For series [18], the species on record is Homo sapiens. Briefly: Stabilization of c-Myc G-quadruplex DNA in human Raji cells assessed as decrease in amplification of exon-1 after 12 hrs by RT-PCR method. Format: cell-based. In short, it runs like this: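 Exon-specific assay: RAJI and CA46 cells exposed to various ligand concentrations for 12 h; total RNA (2 μg) reverse-transcribed with oligo dT18 and M-MLV (42 °C 1 h). c-MYC exon 1 and exon 2, NM23-H2 and β-actin amplified by real-time PCR, products run on 1% agarose; untreated cells as control; three repeats, two-tailed unpaired t test.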

Active and inactive are the calls of the source. No cut-off for these calls is given here.

As for `CN(C)CCCNc1c2ccccc2nc2c1oc1ccc(OCC3CCN(C)CC3)cc12`, the Activity with Raji [1] is 4.6%; in the series on Raji [3], “Dose-dependent effect”; in the series with Mus musculus it was “Non-Toxic”; in the series with Raji [6], 52.9%; in the series with Raji [7], “Dose-dependent effect”; with Raji [8], 50.2%. In addition, the Activity was 56.3% in the series with Raji [9]; 0.7% in the series on Raji [10]; 5.5% in the series on Raji [11]; “Dose-dependent effect” in the series listed under Homo sapiens [12]; 0% with Raji [15]; 19.4% in the series on Raji [16]. For the same compound, the Activity is 0% in the series with Raji [17] and “Dose-dependent effect” in the series filed under Homo sapiens [18]. Further, the Selectivity ratio in series [2] was 8. Further, in series [4], the Drug uptake result was “Active”. In series [5], the IC50 (in general, the midpoint of a concentration-inhibition curve) is 1560 nM. Moreover, in the series with Raji [13], the outcome was inactive. In addition, the outcome in series [14] was Active.
